Assay results taken from ChEMBL document CHEMBL3045423, “Cynodontin: a fungal metabolite with antifungal properties” (J Agric Food Chem, 2003).
≈ marks a conversion by molar mass, not a printed value. Calls of active or inactive are those of the source. No cut-off for these calls is given here.

Columns and labels:
Botrytis cinerea [1] = assay: Antifungal activity against Botryotinia fuckeliana assessed as inhibition of conidia germination at 1 to 10 ug/mL after 5 hr by light adverse phase microscopic analysis; format: functional, organism-based
Summary of the method: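 B. cinerea conidia (10^6/mL in water) applied as 0.2 mL droplets onto water-agar (agar plus deionized water) with or without test substance added in acetone. Incubated 5 h in the dark at 25 °C. Percent germination scored from 200 conidia per dish under light microscopy.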

Sclerotinia sclerotiorum = assay: Antifungal activity against Sclerotinia sclerotiorum assessed as mycelial growth inhibition after 4 to 8 days; format: functional; conditions: read-out: ED50 (the source's name)
Summary of the method: (§1)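 Test substance added in acetone (solvent at most 0.8% in treated and control plates) to sterilized potato dextrose agar. Plates inoculated with 0.5 cm mycelial blocks and incubated in the dark at 25 °C for 4-8 days depending on species. Linear growth inhibition estimated from colony diameter.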

Verticillium dahliae = assay: Antifungal activity against Verticillium dahliae assessed as mycelial growth inhibition after 4 to 8 days; format: functional; conditions: read-out: ED50 (the source's name); summary of the method: as §1
Sclerotinia minor = assay: Antifungal activity against Sclerotinia minor assessed as mycelial growth inhibition after 4 to 8 days; format: functional; conditions: read-out: ED50 (the source's name); summary of the method: as §1
Botrytis cinerea [2] = assay: Antifungal activity against Botryotinia fuckeliana assessed as mycelial growth inhibition after 4 to 8 days; format: functional; conditions: read-out: ED50 (the source's name); summary of the method: as §1
Brassica oleracea [3] = assay: Phytotoxicity in Brassica oleracea (cabbage) assessed as seed germination at 250 mg/mL applied as seed dressings after 8 to 14 days (reference value: 90 +/- 5.3%); format: organism-based; conditions: in vivo
Brassica oleracea [4] = assay: Phytotoxicity in Brassica oleracea (broccoli) assessed as seed germination at 250 mg/mL applied as seed dressings after 8 to 14 days (reference value: […] +/- 4.2%); format: organism-based; conditions: in vivo
Solanum melongena = assay: Phytotoxicity in Solanum melongena (eggplant) assessed as seed germination at 250 mg/mL applied as seed dressings after 8 to 14 days (reference value: 84.7 +/- 2.3%); format: organism-based; conditions: in vivo
Lactuca sativa = assay: Phytotoxicity in Lactuca sativa (lettuce) assessed as seed germination at 250 mg/mL applied as seed dressings after 8 to 14 days (reference value: 90 +/- 5.3%); format: organism-based; conditions: in vivo
Capsicum annuum = assay: Phytotoxicity in Capsicum annuum (pepper) assessed as seed germination at 250 mg/mL applied as seed dressings after 8 to 14 days (reference value: 84.7 +/- 4.6%); format: organism-based; conditions: in vivo
Cucumis sativus = assay: Phytotoxicity in Cucumis sativus (cucumber) assessed as seed germination at 250 mg/mL applied as seed dressings after 8 to 14 days (reference value: […] +/- 1.2%); format: organism-based; conditions: in vivo
[5] = system: Brassica oleracea var. botrytis (cauliflower); assay: Phytotoxicity in Brassica oleracea var. botrytis assessed as seed germination at 250 mg/mL applied as seed dressings after 8 to 14 days (reference value: 97.3 +/- 1.2%); conditions: in vivo
Solanum lycopersicum = assay: Phytotoxicity in Solanum lycopersicum (tomato) assessed as seed germination at 250 mg/mL applied as seed dressings after 8 to 14 days (reference value: 94 +/- 2%); format: organism-based; conditions: in vivo
Cucumis melo = assay: Phytotoxicity in Cucumis melo (muskmelon) assessed as seed germination at 250 mg/mL applied as seed dressings after 8 to 14 days (reference value: 90 +/- 2%); format: organism-based; conditions: in vivo

With `Cc1cc(O)c2c(c1)C(=O)c1cccc(O)c1C2=O` [CHRYSOPHANOL] the inhibition (Botrytis cinerea [1]) was “inactive”, the EC50 (Sclerotinia sclerotiorum) was greater than 100 µg/mL and the EC50 (Verticillium dahliae) was greater than 100 µg/mL. For the same compound, the EC50 (Sclerotinia minor) was 74.1 µg/mL (≈ 292 µM) and the EC50 (Botrytis cinerea [2]) was greater than 100 µg/mL.
In the case of `Cc1cc(O)c2c(c1)C(=O)c1cc(O)cc(O)c1C2=O` [EMODIN], the inhibition (Botrytis cinerea [1]) is reported as “inactive”, the EC50 (Sclerotinia sclerotiorum) is reported as 66.5 µg/mL (≈ 246 µM) and the EC50 (Verticillium dahliae) is reported as greater than 100 µg/mL. It also gave an EC50 (Sclerotinia minor) of 38.9 µg/mL (≈ 144 µM) and an EC50 (Botrytis cinerea [2]) of 41.2 µg/mL (≈ 153 µM).
`O=C1c2ccccc2C(=O)c2ccccc21` [ANTHRAQUINONE] was tested, and the inhibition (Botrytis cinerea [1]) was “inactive”, the Activity (Brassica oleracea [3]) was 88% and the Activity (Brassica oleracea [4]) was 87.3%. For the same compound, the EC50 (Sclerotinia sclerotiorum) was greater than 100 µg/mL, the EC50 (Verticillium dahliae) was greater than 100 µg/mL and the EC50 (Sclerotinia minor) was greater than 100 µg/mL. It also gave an Activity (Solanum melongena) of 82.7%, an EC50 (Botrytis cinerea [2]) greater than 100 µg/mL and an Activity (Lactuca sativa) of 88%. The Activity (Capsicum annuum) was 85.3%.
For `Cc1cc(O)c2c(c1O)C(=O)c1c(O)ccc(O)c1C2=O` [Cynodontin], the inhibition (Botrytis cinerea [1]) was “inactive”, the Activity (Brassica oleracea [3]) was 89.3% and the Activity (Cucumis sativus) was 94%. It also gave an Activity [5] of 96.7%, an Activity (Brassica oleracea [4]) of 88% and an EC50 (Sclerotinia sclerotiorum) of 5.52 µg/mL (≈ 19.3 µM). For the same compound, the EC50 (Verticillium dahliae) was 11.5 µg/mL (≈ 40.3 µM), the Activity (Solanum lycopersicum) was 95.3% and the EC50 (Sclerotinia minor) was 4.31 µg/mL (≈ 15.1 µM). The Activity (Solanum melongena) was 82.7%, the Activity (Cucumis melo) was 90.7% and the EC50 (Botrytis cinerea [2]) was 5.25 µg/mL (≈ 18.3 µM). It also gave an Activity (Lactuca sativa) of 96.7% and an Activity (Capsicum annuum) of 84.7%.
